Data on 2 molecules can be found in ChEMBL document CHEMBL4414612, “Synthesis and Pharmacological Evaluation of 1-Phenyl-3-Thiophenylurea Derivatives as Cannabinoid Type-1 Receptor Allosteric Modulators” (J Med Chem, 2019).

Data set [1] is described as follows: Half life in rat liver microsomes in presence of NADPH by LC-MS/MS analysis. Format: ADME, Microsome. In a few lines: (§1)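 Rat liver microsomes (0.5 mg/mL protein) in 100 mM potassium phosphate pH 7.4 at 37 °C with 1 mM NADPH. Samples were taken at 0, 5, 15, 30 and 45 min, quenched with cold acetonitrile containing internal standards, and analysed by LC/MS/MS. Half-life and clearance were calculated; two independent experiments in duplicate.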
(Liver microsomes are a subcellular fraction often used to study metabolism.)

Data set [2] in a line: Apparent permeability from basolateral to apical side in MDCK-MDR1 cells incubated up to 90 mins by LC-MS/MS analysis. In kind it is ADME, cell-based, Canis lupus familiaris. The following applies: dog. The method, boiled down: (§2)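 MDCK-MDR1 cells were grown 3 days on Transwell supports and preincubated 30 min at 37 °C in HBSS with 10 mM HEPES and 0.25% BSA, pH 7.4, with TEER checked. Test article (10 µM) was added to the apical (A-to-B) or basolateral (B-to-A) donor side at 37 °C with light agitation. Receiver samples were taken at 30, 60 and 90 min for LC-MS/MS. Papp = (dQ/dt)/(A·Ci·60).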

In data set [3] the test system is Rattus norvegicus. As to the kind of experiment: Suppression of drug-induced cocaine-seeking behavior in Sprague-Dawley rat assessed as effect on active responses at 10 mg/kg, ip pretreated 10 mins prior to priming injection of cocaine administered immediately before the start of the reinstatement session. In kind it is functional, organism-based.
Data set [4] can be described thus: Kinetic solubility in phosphate buffer at 400 uM incubated for 2 hrs by LC-MS/MS analysis. The following applies: read-out: Kinetic_solubility. Format: physicochemical. The method, boiled down: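 A 20 mM DMSO stock was diluted into phosphate buffer to a targeted 400 µM and vortexed 2 h at room temperature. Three independent experiments in duplicate.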
The target in data set [5] is T1, Cannabinoid receptor 2 (Homo sapiens, UniProt P34972). Description: Agonist activity at human CB2 receptor expressed in CHO cells co-expressing Galpha16 assessed as increase in calcium mobilization at 10 uM measured at 1 sec interval for 90 secs by calcium-5 dye based FLIPR assay relative to CP55,940. In kind it is functional, cell-based. Background: Calcium flux is commonly read through the fluorescence of an indicator in the cells.

The target in data set [6] is T1, Cannabinoid receptor 2. Description: Antagonist activity at human CB2 receptor expressed in CHO cells co-expressing Galpha16 assessed as inhibition of EC80 CP55,940-induced calcium mobilization at 10 uM preincubated for 15 mins followed by […] addition measured at 1 sec interval for 90 secs by calcium-5 dye based FLIPR assay relative to CP55,940. Format: functional, cell-based. The method, boiled down: (§3)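 CB2 antagonist mode in stable human CB2-CHO-RD-HGA16 cells. Cells were dye-loaded, then pretreated with compound for 15 min at 37 °C. CP55,940 was added at its EC80 at the 10 s point, and calcium fluorescence was recorded every 1 s over 90 s.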

A short description of data set [7]: Apparent permeability from apical to basolateral side in MDCK-MDR1 cells incubated up to 90 mins by LC-MS/MS analysis. In kind it is ADME, cell-based, Canis lupus familiaris. The following applies: dog. The method, boiled down:
as §2

The target in data set [8] is T2, Cannabinoid receptor 1 (Homo sapiens, UniProt P21554). Description: Inverse agonist activity at human CB1 receptor expressed in HEK293 cell membranes assessed as suppression of [35S]GTPgammaS binding up to 10 uM incubated for 60 mins by scintillation counting method. The note with it: hek293, 1 h. In a few lines: (§4)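 Inverse agonism on human CB1-HEK293 membranes: compounds were incubated 60 min with 0.1 nM [35S]GTPγS and 30 µM GDP, with no CP55,940 present. Buffer was Tris/MgCl2/EGTA pH 7.4 with 0.5% BSA, at 30 °C. Binding was read by filtration and scintillation counting and normalized to basal (vehicle = 0%).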
For orientation: Binding of GTPγS marks nucleotide exchange on a G protein.

Data set [9] can be described thus: Efflux ratio from basolateral to apical side over apical to basolateral side in MDCK-MDR1 cells incubated up to 90 mins by LC-MS/MS analysis. Format: ADME, cell-based, Canis lupus familiaris. The note with it: dog.
Data set [10] has as its target T1, Cannabinoid receptor 2. Description: Antagonist activity at human CB2 receptor expressed in CHO cells co-expressing Galpha16 assessed as inhibition of EC80 CP55,940-induced calcium mobilization preincubated for 15 mins followed by […] addition measured at 1 sec interval for 90 secs by calcium-5 dye based FLIPR assay. In kind it is functional, cell-based. In a few lines: as §3

The subject of data set [11] is Rattus norvegicus. Description: Suppression of drug-induced cocaine-seeking behavior in Sprague-Dawley rat assessed as effect on inactive responses at 10 mg/kg, ip pretreated 10 mins prior to priming injection of cocaine administered immediately before the start of the reinstatement session. In kind it is functional, organism-based.
In data set [12] the target is T2, Cannabinoid receptor 1. Description: Allosteric modulator activity at human CB1 receptor expressed in CHO-RD-HGA16 cells co-expressing Galpha16 assessed as suppression of 100 nM CP55,940-induced calcium mobilization pre-incubated for 15 mins by Calcium 5 dye based FLIPR assay. In kind it is functional, cell-based.
Data set [13] can be described thus: Clearance in rat liver microsomes in presence of NADPH incubated up to 45 mins by LC-MS/MS analysis. Format: ADME, Microsome. The method, boiled down: as §1
The target of data set [14] is T2, Cannabinoid receptor 1. Description: Inverse agonist activity at human CB1 receptor expressed in HEK293 cell membranes assessed as suppression of [35S]GTPgammaS binding at 10 uM incubated for 60 mins by scintillation counting method. The note with it: hek293, 1 h. In a few lines:
as §4

Data set [15] is described as follows: Half life in rat liver microsomes. The following applies: microsomes. In kind it is ADME, Microsome. In a few lines:
as §1

For data set [16], the target named is T3, Cannabinoid receptor 1 (Mus musculus, UniProt P47746). As to the kind of experiment: Allosteric modulator activity at CB1 receptor in mouse cerebellar membranes assessed as suppression of 100 nM CP55,940-induced [35S]GTPgammaS binding incubated for 60 mins by scintillation counting method. In kind it is functional, cell membranes, Cerebellum, Membrane.

The target in data set [17] is T2, Cannabinoid receptor 1. As to the kind of experiment: Agonist activity at human CB1 receptor expressed in CHO-RD-HGA16 cells co-expressing Galpha16 assessed as suppression stimulation of calcium mobilization incubated for 45 mins by Calcium 5 dye based FLIPR assay relative to CP55,940. In kind it is functional, cell-based. In a few lines:
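CHO-RD-HGA16 cells stably expressing human CB1 (with Galpha16), plated overnight and loaded with Calcium 5 dye for 45 min at 37 °C. […] Compound was added by the FLIPR Tetra at the 10 s point as a single concentration, and fluorescence (485/525 nm) was read every 1 s for 90 s. RFU were expressed as % of CP55,940 Emax.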

Data set [18] has as its target T3, Cannabinoid receptor 1. As to the kind of experiment: Allosteric antagonist activity at mouse CB1 receptor by GTPgammaS assay. Format: functional. In a few lines: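 Cerebellar membranes from male ICR mice (6-8 weeks), preincubated 10 min with adenosine deaminase (3 units/ml) in Tris/MgCl2/EGTA buffer, pH 7.4. Membranes (10 µg) pre-equilibrated 30 min with modulator, CP55,940 (100 nM; some also at 1 µM), 30 µM GDP and 0.5% BSA, then 0.1 nM [35S]GTPγS for 60 min at 30 °C.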

Data set [19] has as its target T3, Cannabinoid receptor 1. As to the kind of experiment: Allosteric modulator activity at CB1 receptor in mouse cerebellar membranes assessed as suppression of 1 uM CP55,940-induced [35S]GTPgammaS binding incubated for 60 mins by scintillation counting method. In kind it is functional, cell membranes, Cerebellum, Membrane.

≈ marks a conversion by molar mass, not a printed value. Calls of active or inactive are those of the source. The calls are words filed in the database; no cut-off is given here.

T1 sequence (P34972 whole entry): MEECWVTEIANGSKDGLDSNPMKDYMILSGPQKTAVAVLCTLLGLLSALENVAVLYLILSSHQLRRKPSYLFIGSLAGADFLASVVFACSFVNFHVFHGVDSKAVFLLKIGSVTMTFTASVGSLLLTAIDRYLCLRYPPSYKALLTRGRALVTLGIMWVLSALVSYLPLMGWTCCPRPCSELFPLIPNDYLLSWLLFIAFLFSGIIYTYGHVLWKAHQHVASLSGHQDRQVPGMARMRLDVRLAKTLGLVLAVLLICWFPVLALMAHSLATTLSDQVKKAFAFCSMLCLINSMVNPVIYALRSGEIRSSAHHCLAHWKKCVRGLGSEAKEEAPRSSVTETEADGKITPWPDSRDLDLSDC
T2 sequence (P21554 whole entry): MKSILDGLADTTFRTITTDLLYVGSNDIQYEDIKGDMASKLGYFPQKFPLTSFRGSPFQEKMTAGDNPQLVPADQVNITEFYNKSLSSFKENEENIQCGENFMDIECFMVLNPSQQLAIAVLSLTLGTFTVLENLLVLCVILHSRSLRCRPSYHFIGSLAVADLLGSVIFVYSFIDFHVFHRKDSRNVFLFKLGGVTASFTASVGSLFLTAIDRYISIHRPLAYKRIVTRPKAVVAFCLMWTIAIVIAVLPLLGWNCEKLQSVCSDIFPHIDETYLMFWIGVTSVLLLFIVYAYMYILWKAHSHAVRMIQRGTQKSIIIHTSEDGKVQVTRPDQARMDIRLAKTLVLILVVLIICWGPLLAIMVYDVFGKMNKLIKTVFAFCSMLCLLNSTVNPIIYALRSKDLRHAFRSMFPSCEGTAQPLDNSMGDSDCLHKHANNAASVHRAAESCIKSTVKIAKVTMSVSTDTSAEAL
T3 sequence (P47746 whole entry): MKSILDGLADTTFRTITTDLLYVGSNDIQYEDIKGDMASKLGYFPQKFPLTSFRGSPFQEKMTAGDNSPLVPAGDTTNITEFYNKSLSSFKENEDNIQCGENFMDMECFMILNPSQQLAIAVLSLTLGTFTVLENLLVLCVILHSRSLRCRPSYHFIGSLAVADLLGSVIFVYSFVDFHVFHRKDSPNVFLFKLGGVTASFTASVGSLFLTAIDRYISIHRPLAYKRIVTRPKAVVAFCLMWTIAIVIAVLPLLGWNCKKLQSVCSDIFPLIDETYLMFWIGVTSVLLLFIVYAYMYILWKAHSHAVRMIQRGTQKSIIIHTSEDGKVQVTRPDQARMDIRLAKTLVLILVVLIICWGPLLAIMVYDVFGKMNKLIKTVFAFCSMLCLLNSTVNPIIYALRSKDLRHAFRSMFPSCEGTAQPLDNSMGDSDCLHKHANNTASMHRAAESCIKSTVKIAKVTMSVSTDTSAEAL

As for `O=C(Nc1ccc(Cl)cc1)Nc1ccc(-c2ccccc2)s1`, in data set [1] (microsomes), the t1/2 was 65 min. For the same molecule, the values for the apparent permeability coefficient (Papp) in [2] and in data set [7] were 1.1 ×10⁻⁶ cm/s and 1.6 ×10⁻⁶ cm/s, respectively. Further, the result in the data set with Rattus norvegicus [3] and in the data set with Rattus norvegicus [11] was inactive. For the same molecule, in [4], the solubility kinetic at 2 h, 400 µM was determined as 1.5 µM (≈ 0.493 µg/mL). Moreover, on Cannabinoid receptor 2 [5], the Emax (commonly the greatest response seen or fitted, relative to the assay's reference) is less than 10%. Further, the inhibition (in general, how much of the control response was suppressed) on Cannabinoid receptor 2 [6] was less than 50%. Further, the “inhibition (INH)” value on Cannabinoid receptor 1 [8] was “Not Active”. The Ratio in data set [9] worked out at 0.7. The IC50 (as a rule, the midpoint of a concentration-inhibition curve) on Cannabinoid receptor 2 [10] was more than 10000 nM; on Cannabinoid receptor 1 [12] it was 6.8 nM. For the same molecule, the CLH in [13] (microsomes, […]) was found to be 22.2 µL/min/mg.
Consider `O=C(Nc1ccc(Cl)cc1)Nc1cccc(-c2cccc(N3CCCC3)n2)c1`, for which, in data set [1] (liver microsomes), the half-life (usually how long it takes for the measured level to halve) worked out at 13.4 min. Also, the “inhibition (INH)” value at Cannabinoid receptor 1 [14] is given as “Active”. Further, the Papp (as a rule, a coefficient for how fast a substance crosses the barrier) in [2] was 2.2 ×10⁻⁶ cm/s; in data set [7], 2.6 ×10⁻⁶ cm/s. Further, in [4], the solubility kinetic at 2 h, 400 µM was less than 0.5 µM. Also, in data set [15], the t1/2 is reported as 13 min. The IC50 is 288 nM on Cannabinoid receptor 1 [16], more than 10000 nM at Cannabinoid receptor 2 [10] and 115 nM on Cannabinoid receptor 1 [18]. In addition, the Emax at Cannabinoid receptor 1 [17] was less than 30%. The inhibition on Cannabinoid receptor 2 [6] was less than 50%. Also, the pIC50 – broadly, −log10 of the IC50, conventionally taken in molar units – at Cannabinoid receptor 1 [19] is 6.91. Besides, the microsomal CLint at […] in data set [13] (liver microsomes, read-out: CLH) was 114 µL/min/mg.
